Compound activity deposited in PubChem by The Scripps Research Institute Molecular Screening Center.
OX1R antag-1 = antagonists of human orexin 1 receptor (OX1R) | 330,000 compounds, 1.8% hits | inhibition, % at 6.6 µM | AID 485270, 2010 | OX1R-expressing cells, FRET antagonist read-out | Orexin/Hypocretin receptor type 1 (Homo sapiens), O43613; in the data active means inhibition mostly above about 38%, no sharp cut-off; inactive means mostly below about 40%;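 further: 0% = agonist challenge alone and 100% = reference antagonist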
Target sequence (O43613 whole entry, looked up): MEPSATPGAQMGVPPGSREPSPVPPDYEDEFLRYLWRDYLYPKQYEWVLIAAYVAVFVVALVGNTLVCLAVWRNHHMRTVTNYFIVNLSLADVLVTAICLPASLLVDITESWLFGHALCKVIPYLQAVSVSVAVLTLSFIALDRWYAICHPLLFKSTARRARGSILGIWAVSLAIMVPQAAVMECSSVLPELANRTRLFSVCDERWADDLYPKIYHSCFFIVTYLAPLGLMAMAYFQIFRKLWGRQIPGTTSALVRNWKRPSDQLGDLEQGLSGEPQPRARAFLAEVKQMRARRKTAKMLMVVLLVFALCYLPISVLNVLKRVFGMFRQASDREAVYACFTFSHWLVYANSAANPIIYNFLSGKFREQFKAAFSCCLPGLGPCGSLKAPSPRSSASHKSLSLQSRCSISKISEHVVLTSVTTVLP
OX1R antag-2 = OX1R (HCRTR1) antagonists, primary screen, fluorescence, CHO/OX1R cells, Fluo-8 calcium, orexin A; 330,000 compounds, 0.43% hits; inhibition, % at 5 µM; Fluo-8 calcium fluorescence; Orexin/Hypocretin receptor type 1 (Homo sapiens), O43613;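 active means inhibition above its plate's threshold, mean inhibition of all tested compounds on the plate plus 3 SD, cut at about 37% in these data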;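 further: 0% = orexin A challenge wells and 100% = SB-334867-A antagonist wells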
TAAR1 agonist = human TAAR1 agonists, primary screen, Fluo-8 calcium fluorescence, CHO RD-HGA16 cells. Trace amine-associated receptor 1 (Homo sapiens), Q96RJ0. vehicle wells 0%, saturating PEA agonist 100%. activation, % at 3 µM. 360,000 compounds, 0.99% hits. AID 624467, 2012;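 active means activation above the mean activation of all test compounds in the run plus 3 SD, cut at about 38% in these data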
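Assay system: CHO-derived RD-HGA16 cells with stable Gα16 and human TAAR1; timing: 17-24 h seeding, 75 min 37 °C dye, 30 min RT; read-out: % activation from peak over basal fluorescence ratio, DMSO-to-PEA scaled; measured by: kinetic Fluo-8 calcium fluorescence; benchmarks: low control DMSO, high control PEA (EC100); doses: 3 µM single concentration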
CHO parental Ca = ATP-evoked calcium signal inhibitors, parental CHO, primary screen, counter-screen for OX1R antagonist project, cell-based, fluorescence, Fluo-8 calcium dye | parental CHO-K1, ATP-induced calcium, Fluo-8 fluorescence | 330,000 compounds, 0.63% hits | inhibition, % at 5.6 µM;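 active means inhibition above that plate's mean sample inhibition plus 3 SD, cut at about 26% in these data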;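 further: 0% = ATP-challenged DMSO wells and 100% = DMSO wells without ATP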
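Material: Parental CHO cells | Reagent: ATP | Compound dosing: Single nominal dose of 5.6 µM per compound | Detection: Intracellular calcium via Fluo-8 no-wash fluorescent dye | Read-out: % inhibition of ATP-induced calcium mobilization | Benchmarks: Low control ATP plus DMSO, high control DMSO only | Replicates: Singlicate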
TAAR1 antagonist = human TAAR1 antagonists, primary screen, Fluo-8 calcium fluorescence, CHO RD-HGA16 cells; antagonist; inhibition, % at 3 µM; 360,000 compounds, 1.5% hits; AID 624466, 2012;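 active means inhibition above a per-plate cutoff, the mean inhibition of test compounds on that plate plus 3 SD, cut at about 49% in these data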;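 further: 0% = DMSO plus EC80 beta-PEA response and 100% = DMSO alone without agonist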
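Material: RD-HGA16 CHO cells with stable hTAAR1 and Gα16; Dosing: single nominal final test compound concentration of 3 µM; Schedule: seeding 17-24 h prior, 75-min 37 °C, 30-min RT dye loading; Detection: kinetic Fluo-8 calcium fluorescence measurement; Measure: % inhibition from peak post-agonist over basal fluorescence ratio; Benchmarks: vehicle and agonist controls.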
Starred values were filed as active, the others as inactive; . = no result given. In the library only some 3.9% were active in any assay of this set; here they are far more common.

SMILES	OX1R antag-1	OX1R antag-2	TAAR1 agonist	CHO parental Ca	TAAR1 antagonist
CC1=C[C@@H]2[C@H]3C(=O)N(Cc4ccccc4)C(=O)[C@H]3[C@@H]1[C@@H]1O[C@@]3(C(=O)N(C)c4ccccc43)C3=C(CCCC3=O)N21	.	.	8	.	-3
O=C(OCCNc1nc(-c2ccccc2)nc2ccccc12)c1ccncc1	57*	7	10	-4	26
CCOC(=O)Cc1c(-c2cccc(Br)c2)nc2c3ccccc3ccn12	.	.	-1	.	23
Cc1cccc(Nc2nc(-c3ccccn3)cs2)n1	66*	20	8	-5	26
CC1(Cc2ccccc2Cl)C(=O)Nc2cc(-c3ccccc3Cl)ccc21 (stereo not given)	.	.	2	.	51*
NC(=O)c1cccc(Nc2nc(C(N)C3CCCCC3)cs2)n1 (stereo not given)	.	.	1	.	-2
O=Nc1c(O)[nH]c2ccc(F)cc12	15	0	12	3	0
O=C(Nc1cc(S(=O)(=O)N2CCOCC2)ccc1N1CCCC1)c1ccccc1C(F)(F)F	.	.	14	.	-11
CC1(C(=O)Nc2cnc3ccccc3c2)CCN1Cc1cc2ccccc2o1 (stereo not given)	.	.	1	.	49*
O=C(COc1cccc(C(F)(F)F)c1)Nc1cccc(S(=O)(=O)NC2=NCCCCC2)c1	.	.	6	.	27
CCOC(=O)c1cc2c(=O)n3ccccc3nc2n(Cc2ccco2)c1=NC(=O)c1cccnc1	52*	-30	4	-18	-20
CNC(=O)/C(=C\c1ccc([N+](=O)[O-])cc1)NC(C)=O	73*	-5	3	-6	2
Cc1cc(C(=O)NNC(=O)c2ccccc2[N+](=O)[O-])c(C)o1	3	-4	9	5	-13
CCOC(=O)[C@]12CCCC=C1N(Cc1ccccc1)C(=O)[C@H](CC(=O)NCc1cccc3ccccc13)C2	.	.	6	.	30
Cc1ccc2c(c1)c1c3n2CCCNC3CCC1 (stereo not given)	7	-7	4	2	-10
O=C(N=Nc1c(O)[nH]c2ccccc12)c1cc(-c2cccs2)[nH]n1	66*	9	6	-3	32
CCCCNC(=O)COC(=O)CNC(=O)c1cc(Cl)cc([N+](=O)[O-])c1	77*	-9	0	-9	-6
O=C(Nc1cccc([N+](=O)[O-])c1)c1ccc2ccccc2c1O	25	-5	4	6	-11
CC(C)c1cc(C(=O)Nc2cc(Br)ccc2O)no1	23	16	3	30*	12
NC(=O)c1ccsc1NC(=O)COC(=O)CSc1ccc(Cl)cc1	8	45*	13	42*	42
CC(=O)/C(N=Nc1ccc(C(=O)O)cc1[N+](=O)[O-])=C(\C)O	41*	-2	0	-3	7
CN1CCCCC(NC(=O)c2c(F)cccc2F)C1=O (stereo not given)	.	.	2	.	-5
CN1CCN(/N=C/c2ccc(N(C)c3ccccc3)cc2)CC1	4	-3	5	-2	-17
Cc1nc(SCc2nc3ccc(F)cc3[nH]2)c2oc3ccccc3c2n1	33	-29	13	-29	38
O=C1NC(=Nc2ccccc2)c2c1cccc2[N+](=O)[O-]	74*	-3	5	-5	-19
SMILES	OX1R antag-1	OX1R antag-2	TAAR1 agonist	CHO parental Ca	TAAR1 antagonist
CN(C)c1ccc(/C=C/C(=O)c2ccc(O)cc2)cc1	.	.	49*	.	31
CN(C)S(=O)(=O)c1ccc(C(=O)NNC(=O)C2COc3ccccc3O2)cc1 (stereo not given)	11	-14	8	-1	1
NC(c1csc(Nc2ccc(C(=O)NCCO)cc2)n1)C1CCCCC1 (stereo not given)	.	.	0	.	-18
COc1ccccc1/C=C/C(=O)OCC(=O)N1CCc2ccccc21	32*	-4	1	-36	7
Cc1cccc(C)c1NC(=O)CNC(=O)CNC(=O)c1ccc2c(c1)OCO2	3	-7	1	-11	-31
O=C1NC(=S)/C(=C\c2ccc(-c3ccccc3Cl)o2)S1	44	18	9	12	50*
CCN(CC)S(=O)(=O)c1cc(NC(=O)c2cc(-c3ccccn3)nc3ccccc23)ccc1C	15	-22	16	-17	55*
Cc1ccc(-c2csc(N3CCC(NS(=O)(=O)c4ccc5c(c4)OCCO5)CC3)n2)cc1	36	51*	6	55*	27
CN(CC(=O)Nc1cccc(C(F)(F)F)c1)C1=NS(=O)(=O)c2ccccc21	7	-20	6	-12	-9
COc1ccc(C(CNC(=O)c2cccc(NS(=O)(=O)c3ccccc3)c2)N(C)C)cc1 (stereo not given)	10	-32	5	-27	-18
OC[C@@H]1CN(Cc2ccc(Cl)cc2)C[C@H](n2cnc3c(NCc4ccc(F)cc4)ncnc32)O1	.	.	5	.	0
Cn1ccc2c(/C=C/c3ccc(F)cc3)cc3c(c21)C1CCC3O1 (stereo not given)	.	.	2	.	12
O=C(CSc1nc2ncc(Cl)cc2[nH]1)Nc1cccc(F)c1	47*	-14	11	4	14
CCCCCNC(=O)[C@@H]1CSC2c3ccccc3C(=O)N21 (stereo not given in full)	-3	-29	1	-19	-30
Cc1cc(C)cc(N(C(=O)Cc2cccs2)C(C(=O)NC2CCCCC2)c2ccccn2)c1 (stereo not given)	65*	-6	4	-17	-13
O=C(Cn1cnc2c(nnn2-c2ccccc2)c1=O)NCc1ccc(F)cc1	-19	-8	1	0	-21
Cc1cccc(NC(=O)C(=O)NNC(=O)c2ccc(C(C)(C)C)cc2)c1	21	95*	0	94*	-2
CCCCNC(=S)N1CCN(CC)CC1	6	7	39*	4	-35
O=C(CN1CCN(c2ccc([N+](=O)[O-])cc2Cl)CC1)N1CCOCC1	25	-14	1	-20	-12
COC(=O)C[C@@H]1C[C@H]2c3cc(NC(=O)Nc4ccccc4F)ccc3O[C@H]2[C@@H](CO)O1	.	.	0	.	8
Nc1nc(-c2cccnc2)nc2sc3c(c12)CCCC3	70*	-10	0	-9	12
COc1ccc(N2CCc3c(C)nc4c(OC)cc(OC)cc4c32)cc1	53	-17	2	-10	-14
COc1ccc(C2CC3(CC(C)(C)NC(SC)=N3)Oc3cc(O)cc(C)c32)cc1 (stereo not given)	-30	-4	51*	-9	5
O=[N+]([O-])c1ccc(Sc2ncccn2)c([N+](=O)[O-])c1	67*	-8	0	-3	-7
